Read-outs that look alike come from different tables or passages of the source.
Legend:
Renal function = format: in vivo, mouse; conditions: after 10 days of treatment
Method in brief: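 B6 recipients of BALB/c heterotopic heart grafts were given test compound at 10 mg/kg twice daily i.p. (days 2–11) in PBS with 0.02% Tween 80 and 0.26% polyethylene glycol. Serum creatinine was measured after 10 days of treatment, n=4.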

[1] = system: B6 CD3+ T cells (CD4+ and CD8+ T cell proliferation); assay: T cell proliferation by CFSE dilution after anti-CD3/CD28 bead stimulation; format: cell-based, mouse
Method in brief: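 B6 CD3+ T cells were isolated by negative selection and CFSE-labelled. 1×10^5 cells were stimulated with 2.5×10^4 CD3/CD28 Dynabeads for 5 days. Test compound (10 mM DMSO stock) was added at the start of culture, from 1.95 to 1000 nM. CFSE dilution was gated on CD4+ or CD8+ cells and expressed as percent suppression versus stimulated cells without inhibitor. n=3–4 experiments; means ± SD; t tests.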

[2] = Pharmacokinetics after i.p. administration; format: in vivo, mice; conditions: for AUC 0-infinity / Apparent volume of distribution / Disposition rate constant: i.p., AZD8055 10 mg/kg plasma, RAPA 1 mg/kg whole blood; for concentration at 8 h: 10 mg/kg; for half-life: plasma (AZD8055), whole blood (RAPA), ip
[3] = ref Dr. A.D. McCormick, Astrazeneca, UK, personal communication; cited from earlier work
[4] = system: splenic CD4+ and CD8+ T cells of heart graft recipients; format: in vivo, mouse; conditions: for CD4+ T cell IFNγ production enhanced by transplantation / CD8+ T cell IFNγ production enhanced by transplantation: splenocytes, day 10–11 post-transplant
[5] = mice, oral administration; cited from earlier work
[6] = system: BALB/c to B6 cardiac allograft model; format: in vivo, mouse; conditions: for graft histology on days 10–11: H&E, no-IS grafts showed severe cellular rejection; for Foxp3 mRNA expression in allografts: PCR, RAPA being superior to AZD8055; for enhancement of graft-infiltrating Foxp3+ Treg: immunoperoxidase staining of allograft, vs no IS
[7] = oral dosing, Phase I; cited from earlier work
[8] = i.v. administration, B6 mice; cited from earlier work

In the case of `COc1ccc(-c2ccc3c(N4CCOC[C@@H]4C)nc(N4CCOC[C@@H]4C)nc3n2)cc1CO` [AZD8055, (5-{2,4-Bis[(3S)-3-methylmorpholin-4-yl]pyrido[2,3-d]pyrimidin-7-yl}-2-methoxyphenyl) methanol], the “adverse effects on renal function” value (Renal function) is reported as “No adverse effects”, the serum creatinine levels (Renal function; n=4) is reported as 0.2 mg/dL and the “concentrations at which AZD8055 surpassed the ability of RAPA to inhibit T cell proliferation” value ([1]; CD4+ and CD8+ T cells, CD3/CD28 beads, 5 days) is reported as at least 200 nM. For the same molecule, the “concentration dependence of inhibition of T cell proliferation” value ([1]; concentrations tested between 1.95 nM and 1000 nM) was “dose-related inhibitory effect”, the “AUC 0-infinity” value [2] was 26.2 µg/mL/h and the “Apparent volume of distribution” value [2] was 37 mL. For the same molecule, the Disposition rate constant [2] was 0.205 h⁻¹, the concentration at 8 h ([2]; mouse, in vivo) was 0.2 µM and the half-life ([2]; mouse) was 3.4 h. The concentration at 8 h ([2]; mouse, plasma, intraperitoneal) was at least 0.2 µM, the “fraction in plasma bound to plasma protein” value [3] was “approximately 95%” and the “percentage of IFN-producing CD4+ and CD8+ T cells compared with animals given RAPA” value ([4]; day 20 post-transplant, not sustained at day 80) was “higher”. The “CD4+ T cell IFNγ production enhanced by transplantation” value [4] was “reaching the same levels as in naïve mice”, the “CD8+ T cell IFNγ production enhanced by transplantation” value [4] was “inhibited completely” and the half-life [5] was “approximately 2 h”. The “graft histology on days 10–11” value [6] was “comparatively mild mononuclear cell infiltrate”, the “Foxp3 mRNA expression in allografts” value [6] was “increased” and the “enhancement of graft-infiltrating Foxp3+ Treg” value [6] was 7–10 fold. For the same molecule, the half-life in humans [7] was “approximately 2 h”.

In the case of `CO[C@H]1C[C@@H]2CC[C@@H](C)[C@@](O)(O2)C(=O)C(=O)N2CCCC[C@H]2C(=O)O[C@H]([C@H](C)C[C@@H]2CC[C@@H](O)[C@H](OC)C2)CC(=O)[C@H](C)/C=C(\C)[C@@H](O)[C@@H](OC)C(=O)[C@H](C)C[C@H](C)/C=C/C=C/C=C/1C` [RAPA, rapamycin], the “AUC 0-infinity” value [2] is reported as 1.93 µg/mL/h, the “Apparent volume of distribution” value [2] is reported as 74 mL and the Disposition rate constant [2] is reported as 0.141 h⁻¹. For the same molecule, the half-life ([2]; mouse) was 4.9 h, the concentration at 24 h ([2]; mouse, whole blood, intraperitoneal, 1 mg/kg) was over 0.01 µM and the “CD4+ T cell IFNγ production enhanced by transplantation” value [4] was “more effective inhibition”. For the same molecule, the “CD8+ T cell IFNγ production enhanced by transplantation” value [4] was “inhibited completely”, the “recipients with long-term graft survival (>80 days)” value ([6]; 10-day course, AZD8055 10 mg/kg twice daily i.p., RAPA 1 mg/kg/day i.p.) was “fifty” and the “graft histology on days 10–11” value [6] was “comparatively mild mononuclear cell infiltrate”. The “Foxp3 mRNA expression in allografts” value [6] was “increased”, the “enhancement of graft-infiltrating Foxp3+ Treg” value [6] was 7–10 fold and the half-life [8] was 6.4 h.

Source: article PMC4196715 (American journal of transplantation : official journal of …, 2014)
